Experiment [1] deals with Mus musculus. Put plainly: Analgesic activity in Swiss-Webster mouse at 2 mg/kg, sc in presence of naloxone. Details: dose 2 mg/kg. The class given is functional, organism-based. Summed up: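 Mice were pretreated with naloxone, then given blocker 2 mg/kg sc. After 2 h, when the naloxone effect had ended, morphine analgesia was tested in the same animals (modified D'Amour–Smith). Counts are responders per 10 mice.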

The species named for experiment [2] is Mus musculus. The experiment can be described thus: Narcotic agonist activity in morphine-dependent mouse assessed as suppression of abstinence. The class given is functional, organism-based. Summed up:
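Single-dose suppression test in morphine-dependent mice after withdrawal (method of Takemori et al.); compound given sc.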

Experiment [3] deals with T1, Opioid receptors; mu/kappa/delta (Homo sapiens, UniProt P41145+P41143+P35372). Put plainly: Displacement of [3H]naloxone from opiate receptor (unknown origin) after 10 mins. (In a radioligand displacement assay an active substance lowers the binding of a labelled ligand.)
For experiment [4], the target named is T1, Opioid receptors; mu/kappa/delta. Put plainly: Displacement of [3H]naloxone from opiate receptor (unknown origin) after 10 mins in presence of NaCl. An outline of the steps:
(§1)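 [3H]naloxone 1.5×10^-9 M bound to a brain homogenate (Pert–Snyder method as modified by Pasternak, with a preincubation step), 10 min incubation. Run with and without 100 mM NaCl. Stereospecific binding was defined with 1×10^-6 M levallorphan. IC50 is the concentration giving 50% inhibition of stereospecific binding, and the ratio is IC50 with NaCl over IC50 without.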

Experiment [5] has the same target. The experiment can be described thus: Ratio of IC50 for opiate receptor (unknown origin) after 10 mins in presence of NaCl to IC50 for opiate receptor (unknown origin) after 10 mins. An outline of the steps:
as §1

The subject of experiment [6] is Mus musculus. Put plainly: Ratio of morphine ED50 to compound ED50 for sc dosed Swiss-Webster mouse. Type of experiment: functional.
Experiment [7] has as its system Mus musculus. Put plainly: Analgesic activity in sc dosed Swiss-Webster mouse after 30 mins. Type of experiment: functional. The conditions noted are these: 0.5 h.
The subject of experiment [8] is Mus musculus. Put plainly: Analgesic activity in sc dosed Swiss-Webster mouse time of peak effect. The class given is functional.
For experiment [9], the system named is Mus musculus. Put plainly: Analgesic activity in Swiss-Webster mouse assessed as time required for sustainance of activity at 2 mg/kg, sc. Type of experiment: functional. The following applies: route subcutaneous.
Experiment [10] deals with Mus musculus. Put plainly: Inhibition of morphine sulfate-induced analgesic activity in Swiss-Webster mouse at 2 to 32 mg/kg, sc after 2 to 4 hrs. Type of experiment: functional, organism-based. Summed up: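 Male Swiss-Webster mice received the maleimide blocker sc at 2, 8 or 32 mg/kg (40% propylene glycol). Morphine sulfate dose-response was run after reaction time returned to control (2, 3 or 4 h). Morphine ED50 and 95% limits were taken by Litchfield–Wilcoxon, and curve slopes were compared.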

The test system of experiment [11] is Mus musculus. The experiment can be described thus: Analgesic activity in sc dosed Swiss-Webster mouse after 6.5 hrs. The class given is functional, organism-based.
Experiment [12] relates to Mus musculus. Put plainly: Analgesic activity in Swiss-Webster mouse assessed as time required for sustainance of activity at 70 mg/kg, sc. The class given is functional. The conditions noted are these: route subcutaneous.

Activity calls are given as the source filed them. The rule behind the calls is not given here.

T1 sequence (P35372 whole entry, looked up): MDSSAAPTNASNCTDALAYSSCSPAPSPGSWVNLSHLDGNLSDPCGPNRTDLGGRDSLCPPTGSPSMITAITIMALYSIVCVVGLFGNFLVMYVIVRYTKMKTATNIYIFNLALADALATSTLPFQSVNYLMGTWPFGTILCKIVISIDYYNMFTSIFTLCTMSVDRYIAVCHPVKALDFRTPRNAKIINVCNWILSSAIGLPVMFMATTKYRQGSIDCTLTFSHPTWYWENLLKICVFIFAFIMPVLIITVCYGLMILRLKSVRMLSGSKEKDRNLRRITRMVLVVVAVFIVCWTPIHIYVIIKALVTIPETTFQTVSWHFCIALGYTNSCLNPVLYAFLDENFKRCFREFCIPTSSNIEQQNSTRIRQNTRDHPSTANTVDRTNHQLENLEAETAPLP
T1 sequence (P41143 whole entry, looked up): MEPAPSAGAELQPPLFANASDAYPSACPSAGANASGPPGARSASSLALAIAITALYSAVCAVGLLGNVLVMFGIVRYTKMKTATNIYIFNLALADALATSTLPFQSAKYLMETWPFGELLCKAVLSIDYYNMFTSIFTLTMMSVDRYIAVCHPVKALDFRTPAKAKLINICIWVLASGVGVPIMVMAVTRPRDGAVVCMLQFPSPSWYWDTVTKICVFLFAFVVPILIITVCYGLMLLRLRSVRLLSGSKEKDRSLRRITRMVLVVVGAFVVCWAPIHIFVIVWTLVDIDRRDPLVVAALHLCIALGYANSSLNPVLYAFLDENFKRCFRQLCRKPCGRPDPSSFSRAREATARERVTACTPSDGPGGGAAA
T1 sequence (P41145 whole entry, looked up): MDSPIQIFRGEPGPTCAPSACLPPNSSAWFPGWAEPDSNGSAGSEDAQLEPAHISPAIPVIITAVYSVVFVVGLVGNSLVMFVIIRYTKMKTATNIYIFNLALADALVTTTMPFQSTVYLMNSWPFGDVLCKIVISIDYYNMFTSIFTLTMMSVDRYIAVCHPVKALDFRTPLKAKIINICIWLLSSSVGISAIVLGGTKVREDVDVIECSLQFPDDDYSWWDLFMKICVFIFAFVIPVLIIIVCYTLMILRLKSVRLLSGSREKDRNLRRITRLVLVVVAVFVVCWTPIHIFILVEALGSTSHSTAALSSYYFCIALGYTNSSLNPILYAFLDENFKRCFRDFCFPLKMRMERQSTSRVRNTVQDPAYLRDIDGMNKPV

`O=C1C=CC(=O)N1c1ccc(CCN2CC[C@]34CCCC[C@H]3[C@H]2Cc2ccc(O)cc24)cc1`: the outcome in the experiment with Mus musculus [1] was inactive. In addition, the inhibition entry in the experiment filed under Mus musculus [2] and in the experiment with Mus musculus [10] was “Active” each time. Also, the IC50 is listed as 5.3 nM in experiment [3] and 5.7 ×10⁻⁸ M in experiment [4]. Further, the Ratio IC50 in experiment [5] is above 10. Moreover, the “Ratio ED50” value in the experiment with Mus musculus [6] was 4. Moreover, the median effective dose (ED50) in the experiment with Mus musculus [7] amounted to 1.1 mg/kg. Further, the figures for the Time with Mus musculus [8] and in the experiment on Mus musculus [9] were 30 min and 2 h, respectively.

In the experiment with Mus musculus [7], `O=C(CBr)Nc1ccccc1CCN1CC[C@]23CCCC[C@H]2[C@H]1Cc1ccc(O)cc13` came in with a median effective dose (ED50) of 16 mg/kg. The Time was 30 min in the experiment with Mus musculus [8] and 6.5 h in the experiment on Mus musculus [12]. Further, in the experiment with Mus musculus [11], the outcome was Active.

One may read the ED50 as the midpoint of the dose-response relation. High values mean weaker potency, low ones greater potency.

(Values after ChEMBL document CHEMBL3272313, “3-Hydroxy-17-aralkylmorphinans as potential opiate receptor-site-directed alkylating agents” (J Med Chem, 1977).)
